# Data reported in ChEMBL document CHEMBL1142289, “Discovery of sulfonylalkylamides: A new class of orally active factor Xa inhibitors” (Bioorg Med Chem, 2008).
# What was measured:
# Coagulation factor X = Coagulation factor X (Homo sapiens, UniProt P00742); assay: Inhibition of human factor 10a
# Summary of the method: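 Human FXa was preincubated with compound in DMSO; 3 mM chromogenic substrate (stock) was added for 10 min at 37 °C. Inhibition was computed against DMSO control, with IC50 from least-squares regression; duplicate means.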
# Plasma [1] = assay: Anticoagulant potency in mouse plasma assessed as concentration required to double prothrombin time after 4 mins; format: functional
# Plasma [2] = assay: Anticoagulant potency in human plasma assessed as concentration required to double prothrombin time after 4 mins; format: functional
# Summary of the method: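 Human normal plasma was preincubated with compound in DMSO at 37 °C for 4 min. Clotting was started with thromboplastin and PT was timed on an automatic coagulometer. Prolongation was referenced to DMSO vehicle, and PT2 (clotting-time doubling concentration) was obtained from a least-squares regression line. Duplicate measurements, averaged.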
# Mus musculus = assay: Ex vivo anticoagulant potency in ICR mouse blood at 30 mg/kg, po after 1 hr expressed as ratio of prothrombin time in drug treated animal to control; format: functional
# Summary of the method: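 Male ICR mice (30-35 g), fasted >12 h, received compound orally at 30 mg/kg as a suspension in 0.5% methylcellulose; controls got vehicle alone (n = 3-5). Aortic blood was taken at 1 h under pentobarbital into 3.8% citrate (9:1). Platelet-poor plasma (1000g, 10 min) was preincubated 4 min at 37 °C, then thromboplastin added. Clotting time expressed as ratio versus control.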
# CYP3A4 = CYP3A4 (Homo sapiens, UniProt P08684); assay: Inhibition of human CYP3A4 at 1 uM by spectrofluorimeter; format: ADME
# Summary of the method: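 Microsomes from CYP3A4-expressing insect cells were incubated with 40 µM 7-benzyloxyquinoline and 1 µM test compound. Metabolite formed was quantified with a spectrofluorometer.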
# Cynomolgus monkey [3] = assay: Ex vivo anticoagulant potency in cynomolgus monkey blood assessed as prothrombin time prolongation at 3 mg/kg, po after 8 hrs; format: functional, Macaca fascicularis
# Summary of the method: (§1)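 Male cynomolgus monkeys (3.5-4 kg), fasted >12 h, n = 3, given 3 mg/kg orally. Femoral vein blood was drawn into 3.8% citrate (9:1) at intervals, spun at 1000g for 10 min to platelet-poor plasma, and PT measured with thromboplastin on a coagulometer. Results are % of basal value, mean ± SEM.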
# Cynomolgus monkey [4] = assay: Ex vivo anticoagulant potency in cynomolgus monkey blood assessed as prothrombin time prolongation at 3 mg/kg, po after 1 hr; format: functional, Macaca fascicularis; summary of the method: as §1
# Plasma [5] = assay: Anticoagulant potency in cynomolgus monkey plasma assessed as concentration required to double prothrombin time; format: functional, Macaca fascicularis
# Trypsin = Trypsin (Homo sapiens, UniProt P07477+P07478+P35030); assay: Inhibition of human trypsin; format: protein assay
# Summary of the method: (§2)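 Chromogenic assays at 37 °C. Final enzyme levels: thrombin 0.080 U/mL, trypsin 0.040 µg/mL, plasmin 0.040 U/mL, kallikrein 0.020 U/mL, t-PA 4000 U/mL. Compound was preincubated with enzyme in buffer for 30 min, then substrate added and p-nitroanilide release monitored continuously for 5 min at 405 nm. Ki taken from Lineweaver–Burk plots across substrate concentrations.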
# Cynomolgus monkey [6] = assay: Ex vivo anticoagulant potency in cynomolgus monkey blood assessed as prothrombin time prolongation at 3 mg/kg, po after 2 hrs; format: functional, Macaca fascicularis; summary of the method: as §1
# [7] = Tmax in cynomolgus monkey at 1 mg/kg, po; format: ADME, organism-based, Macaca fascicularis; design: dose 1 mg/kg, route oral; settings: in vivo
# Summary of the method: (§3)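 Male cynomolgus monkeys (n = 3), fasted; dosed iv (1 mg/kg in DMA/PEG400) or po (1 mg/kg, 0.5% methylcellulose suspension). Femoral vein blood drawn up to 24 h; plasma deproteinized with acetonitrile, diluted with 0.01 M ammonium formate pH 3.0, and analysed by LC/MS/MS (ODS column, positive ion turbo ionspray). Values given as mean ± SD of three determinations.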
# Prothrombin = Prothrombin (Homo sapiens, UniProt P00734); assay: Inhibition of human thrombin; summary of the method: as §2
# [8] = Mean residence time in cynomolgus monkey at 1 mg/kg, po; format: ADME, organism-based, Macaca fascicularis; design: dose 1 mg/kg, route oral; settings: in vivo; summary of the method: as §3
# Cynomolgus monkey [9] = assay: Ex vivo anticoagulant potency in cynomolgus monkey blood assessed as prothrombin time prolongation at 3 mg/kg, po after 0.5 hr; format: functional, Macaca fascicularis; summary of the method: as §1
# [10] = Volume of distribution at steady state in cynomolgus monkey at 1 mg/kg, iv; format: ADME, organism-based, Macaca fascicularis; design: dose 1 mg/kg, route intravenous; settings: in vivo, read-out: Vdss; summary of the method: as §3
# [11] = Mean residence time in cynomolgus monkey at 1 mg/kg, iv; format: ADME, organism-based, Macaca fascicularis; design: dose 1 mg/kg, route intravenous; settings: in vivo; summary of the method: as §3
# Cynomolgus monkey [12] = assay: Ex vivo anticoagulant potency in cynomolgus monkey blood assessed as prothrombin time prolongation at 3 mg/kg, po after 4 hrs; format: functional, Macaca fascicularis; summary of the method: as §1
# [13] = target: Tissue-type plasminogen activator (Homo sapiens, UniProt P00750); assay: Inhibition of human tPA; summary of the method: as §2
# Cynomolgus monkey [14] = assay: AUC in cynomolgus monkey at 1 mg/kg, iv; format: ADME, organism-based, Macaca fascicularis, Plasma; design: dose 1 mg/kg, route intravenous; settings: in vivo; summary of the method: as §3
# [15] = AUC in cynomolgus monkey at 1 mg/kg, po; format: ADME, organism-based, Macaca fascicularis; design: dose 1 mg/kg, route oral; settings: plasma; summary of the method: as §3
# [16] = Drug concentration in cynomolgus monkey at 1 mg/kg, iv after 5 mins; format: ADME, organism-based, Macaca fascicularis; design: dose 1 mg/kg, route intravenous; settings: in vivo, read-out: Activity; summary of the method: as §3
# [17] = Cmax in cynomolgus monkey at 1 mg/kg, po; format: ADME, organism-based, Macaca fascicularis; design: dose 1 mg/kg, route oral; settings: in vivo; summary of the method: as §3
# Plasminogen = Plasminogen (Homo sapiens, UniProt P00747); assay: Inhibition of human plasmin; summary of the method: as §2
# [18] = Oral bioavailability in cynomolgus monkey at 1 mg/kg; format: ADME, organism-based, Macaca fascicularis; settings: in vivo; summary of the method: as §3
# Plasma kallikrein = Plasma kallikrein (Homo sapiens, UniProt P03952); assay: Inhibition of human kallikrein; summary of the method: as §2
# [19] = Total clearance in cynomolgus monkey at 1 mg/kg, iv; format: ADME, organism-based, Macaca fascicularis; design: dose 1 mg/kg, route intravenous; settings: in vivo; summary of the method: as §3
# Sequence of CYP3A4 (P08684 whole entry): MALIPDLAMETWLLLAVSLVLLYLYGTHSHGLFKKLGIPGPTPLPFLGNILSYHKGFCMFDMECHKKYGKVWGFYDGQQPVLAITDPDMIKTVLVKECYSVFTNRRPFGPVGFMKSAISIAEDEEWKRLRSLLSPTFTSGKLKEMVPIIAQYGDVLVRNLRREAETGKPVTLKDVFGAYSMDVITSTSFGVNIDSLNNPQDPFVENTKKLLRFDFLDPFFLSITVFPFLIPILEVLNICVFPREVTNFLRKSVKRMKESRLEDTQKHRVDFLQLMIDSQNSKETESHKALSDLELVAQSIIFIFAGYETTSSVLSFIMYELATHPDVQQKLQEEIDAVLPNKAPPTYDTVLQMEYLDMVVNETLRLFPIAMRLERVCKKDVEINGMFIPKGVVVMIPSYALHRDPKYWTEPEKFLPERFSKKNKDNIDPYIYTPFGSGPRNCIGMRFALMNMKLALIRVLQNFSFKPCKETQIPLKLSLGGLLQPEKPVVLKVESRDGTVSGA
# Sequence of Coagulation factor X (P00742 41-179 limits assumed): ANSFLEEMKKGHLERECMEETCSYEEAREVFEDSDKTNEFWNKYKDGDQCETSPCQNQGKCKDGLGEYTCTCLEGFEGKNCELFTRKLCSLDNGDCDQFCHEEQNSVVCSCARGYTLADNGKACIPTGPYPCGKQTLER
# Sequence of Coagulation factor X (P00742 235-488 limits assumed): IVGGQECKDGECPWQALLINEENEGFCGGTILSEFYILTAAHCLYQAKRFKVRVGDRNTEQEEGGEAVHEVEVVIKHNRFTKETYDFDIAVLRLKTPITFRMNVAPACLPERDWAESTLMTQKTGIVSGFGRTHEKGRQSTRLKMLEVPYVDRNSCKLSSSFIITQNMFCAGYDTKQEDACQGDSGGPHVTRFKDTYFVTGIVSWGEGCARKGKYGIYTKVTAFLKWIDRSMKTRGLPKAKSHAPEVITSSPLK
# Sequence of Plasma kallikrein (P03952 20-390 limits assumed): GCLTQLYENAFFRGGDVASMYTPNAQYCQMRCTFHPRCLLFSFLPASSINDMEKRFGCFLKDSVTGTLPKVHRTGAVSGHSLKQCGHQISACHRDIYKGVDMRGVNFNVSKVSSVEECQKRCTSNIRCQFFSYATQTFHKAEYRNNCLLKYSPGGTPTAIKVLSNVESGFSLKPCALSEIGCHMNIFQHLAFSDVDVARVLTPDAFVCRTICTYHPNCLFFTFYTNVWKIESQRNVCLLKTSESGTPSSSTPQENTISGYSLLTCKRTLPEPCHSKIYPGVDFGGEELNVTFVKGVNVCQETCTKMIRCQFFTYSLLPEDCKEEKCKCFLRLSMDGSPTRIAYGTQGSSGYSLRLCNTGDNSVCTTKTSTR
# Sequence of Plasma kallikrein (P03952 391-638 limits assumed): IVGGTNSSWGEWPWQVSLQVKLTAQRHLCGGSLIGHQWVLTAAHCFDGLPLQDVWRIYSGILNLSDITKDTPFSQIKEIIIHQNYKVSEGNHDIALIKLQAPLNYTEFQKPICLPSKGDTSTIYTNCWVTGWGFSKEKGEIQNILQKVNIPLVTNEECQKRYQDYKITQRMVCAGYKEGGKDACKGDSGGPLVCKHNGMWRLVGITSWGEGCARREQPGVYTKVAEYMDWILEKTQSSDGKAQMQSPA
# Sequence of Tissue-type plasminogen activator (P00750 whole entry): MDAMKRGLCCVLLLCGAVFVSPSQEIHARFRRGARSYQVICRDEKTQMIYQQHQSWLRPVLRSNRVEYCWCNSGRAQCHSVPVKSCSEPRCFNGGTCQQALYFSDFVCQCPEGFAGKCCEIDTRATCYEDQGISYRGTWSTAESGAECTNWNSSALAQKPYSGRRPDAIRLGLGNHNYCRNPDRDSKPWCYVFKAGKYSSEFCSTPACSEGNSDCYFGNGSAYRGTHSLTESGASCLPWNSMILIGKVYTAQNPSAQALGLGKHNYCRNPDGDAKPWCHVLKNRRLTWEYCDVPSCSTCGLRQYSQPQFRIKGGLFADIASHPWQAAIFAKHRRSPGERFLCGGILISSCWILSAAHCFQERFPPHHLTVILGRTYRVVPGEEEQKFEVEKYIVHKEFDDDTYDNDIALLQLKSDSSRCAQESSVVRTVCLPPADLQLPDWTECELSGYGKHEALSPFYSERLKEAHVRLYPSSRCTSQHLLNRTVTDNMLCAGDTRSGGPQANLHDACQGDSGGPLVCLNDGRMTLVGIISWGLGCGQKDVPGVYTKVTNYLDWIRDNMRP
# Sequence of Plasminogen (P00747 97-580 limits assumed): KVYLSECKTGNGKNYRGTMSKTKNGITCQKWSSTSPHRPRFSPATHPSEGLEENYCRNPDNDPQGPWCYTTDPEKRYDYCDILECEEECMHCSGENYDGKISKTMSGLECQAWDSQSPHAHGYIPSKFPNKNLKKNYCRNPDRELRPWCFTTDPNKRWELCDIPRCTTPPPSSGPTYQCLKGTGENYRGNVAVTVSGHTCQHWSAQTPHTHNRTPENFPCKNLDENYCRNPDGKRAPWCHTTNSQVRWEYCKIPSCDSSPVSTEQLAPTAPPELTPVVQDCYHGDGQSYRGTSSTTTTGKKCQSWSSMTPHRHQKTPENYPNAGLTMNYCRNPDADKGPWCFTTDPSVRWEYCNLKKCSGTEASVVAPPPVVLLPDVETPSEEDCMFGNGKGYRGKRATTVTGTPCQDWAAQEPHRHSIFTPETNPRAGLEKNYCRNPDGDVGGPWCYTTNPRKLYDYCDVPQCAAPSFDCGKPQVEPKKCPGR
# Sequence of Plasminogen (P00747 581-810 limits assumed): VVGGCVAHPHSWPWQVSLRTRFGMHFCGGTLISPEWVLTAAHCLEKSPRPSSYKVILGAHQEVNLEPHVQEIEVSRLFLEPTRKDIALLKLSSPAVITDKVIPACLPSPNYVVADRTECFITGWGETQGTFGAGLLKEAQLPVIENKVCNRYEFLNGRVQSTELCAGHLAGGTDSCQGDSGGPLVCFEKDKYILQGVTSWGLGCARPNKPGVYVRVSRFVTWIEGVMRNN
smiles,measurement,setting,value
CN(C(=O)CS(=O)(=O)c1ccc2cc(Cl)ccc2c1)C1CCN(c2ccncc2)CC1,IC50,Coagulation factor X,720 nM
CN(C(=O)CCCS(=O)(=O)c1ccc2cc(Cl)ccc2c1)C1CCN(c2ccncc2)CC1,IC50,Coagulation factor X,140 nM
CC(=N)N1CC[C@H](Oc2ccc([C@H](Cc3ccc4ccc(C(=N)N)cc4c3)C(=O)O)cc2)C1 [DX-9065A],Activity,Plasma [1],6.8 µM
same,Activity,Plasma [2],0.69 µM
CN(CCS(=O)(=O)c1ccc2cc(Cl)ccc2c1)C(=O)C1CCN(c2ccncc2)CC1,IC50,Coagulation factor X,840 nM
CN(C(=O)CCS(=O)(=O)c1ccc2cc(Cl)ccc2c1)C1CCN(c2ccnc(CO)c2)CC1,Activity,Plasma [1],6.4 µM
same,Ratio,Mus musculus,1.1
same,IC50,Coagulation factor X,110 nM
same,inhibition at 1 µM,CYP3A4,21%
same,Activity,Plasma [2],1.5 µM
CCOC(=O)CCN(C(=O)CCS(=O)(=O)c1ccc2cc(Cl)ccc2c1)C1CCN(c2ccncc2)CC1,Activity,Plasma [1],14 µM
same,Ratio,Mus musculus,1
same,Activity,Plasma [2],0.85 µM
CC(C)N(CCCS(=O)(=O)c1ccc2cc(Cl)ccc2c1)C(=O)C1CCN(c2ccncc2)CC1,IC50,Coagulation factor X,250 nM
same,Activity,Plasma [2],8.4 µM
CN(C(=O)CCS(=O)(=O)c1ccc2cc(Cl)ccc2c1)C1CCN(c2ccncc2)CC1,Activity,Plasma [1],8 µM
same,Ratio,Mus musculus,1.6
same,IC50,Coagulation factor X,50 nM
same,inhibition at 1 µM,CYP3A4,81%
same,Activity,Plasma [2],1 µM
Cc1ccc2cc(S(=O)(=O)CCC(=O)N(C)C3CCN(c4ccnc(C)c4)CC3)ccc2c1,IC50,Coagulation factor X,720 nM
O=C(CCS(=O)(=O)c1ccc2cc(Cl)ccc2c1)N1CCN(c2ccncc2)CC1,IC50,Coagulation factor X,160 nM
Cc1cc(N2CCC(N(C)C(=O)CCS(=O)(=O)c3ccc4c(Cl)cccc4c3)CC2)ccn1,IC50,Coagulation factor X,> 5000 nM
CN(CCCS(=O)(=O)c1ccc2cc(Cl)ccc2c1)C(=O)C1CCN(c2ccncc2)CC1,Activity,Plasma [1],17 µM
same,Ratio,Mus musculus,1.3
same,Activity,Plasma [2],1.7 µM
O=C(NCCCS(=O)(=O)c1ccc2cc(Cl)ccc2c1)C1CCN(c2ccncc2)CC1,IC50,Coagulation factor X,470 nM
CCOC(=O)CN(CCCS(=O)(=O)c1ccc2cc(Cl)ccc2c1)C(=O)C1CCN(c2ccncc2)CC1,Activity,Plasma [1],11 µM
same,Ratio,Mus musculus,1
same,IC50,Coagulation factor X,64 nM
same,Activity,Plasma [2],1.9 µM
NC(=O)CN(CCCS(=O)(=O)c1ccc2cc(Cl)ccc2c1)C(=O)C1CCN(c2ccncc2)CC1,IC50,Coagulation factor X,120 nM
same,Activity,Plasma [2],2.1 µM
NCCN(C(=O)CCS(=O)(=O)c1ccc2cc(Cl)ccc2c1)C1CCN(c2ccncc2)CC1,Activity,Plasma [1],8.6 µM
same,Ratio,Mus musculus,1
same,IC50,Coagulation factor X,95 nM
same,Activity,Plasma [2],0.63 µM
Cc1cc(N2CCC(N(C)C(=O)CCS(=O)(=O)c3cc4cc(Cl)ccc4s3)CC2)ccn1,IC50,Coagulation factor X,> 5000 nM
Cc1cc(N2CCC(N(C)C(=O)CCS(=O)(=O)c3ccc4ccc(Cl)cc4c3)CC2)ccn1,IC50,Coagulation factor X,> 5000 nM
CCN(CCCS(=O)(=O)c1ccc2cc(Cl)ccc2c1)C(=O)C1CCN(c2ccncc2)CC1,IC50,Coagulation factor X,120 nM
same,Activity,Plasma [2],3.2 µM
Cc1cc(N2CCC(N(C)C(=O)CCS(=O)(=O)c3ccc4cc(Cl)ccc4c3)CC2)ccn1,Activity,Cynomolgus monkey [3],117.7%
same,Activity,Cynomolgus monkey [4],133.6%
same,Activity,Plasma [5],1.1 µM
same,Ki,Trypsin,> 200000 nM
same,Activity,Cynomolgus monkey [6],146.9%
same,Activity,Plasma [1],4.8 µM
same,Tmax,[7],2 h
same,Ratio,Mus musculus,1.6
same,Ki,Prothrombin,7500 nM
same,MRT,[8],6.6 h
same,Activity,Cynomolgus monkey [9],142%
same,Vd,[10],3.29 L/kg
same,MRT,[11],4.54 h
same,Activity,Cynomolgus monkey [12],144.6%
same,Ki,[13],67000 nM
same,IC50,Coagulation factor X,61 nM
same,Ki,Coagulation factor X,15 nM
same,AUC,Cynomolgus monkey [14],1580 ng·h/mL
same,AUC,[15],1030 ng·h/mL
same,inhibition at 1 µM,CYP3A4,40%
same,concentration at 5 min,[16],565 ng/mL
same,Activity,Plasma [2],1.6 µM
same,Cmax,[17],134 ng/mL
same,Ki,Plasminogen,> 200000 nM
same,bioavailability,[18],66.7%
same,Ki,Plasma kallikrein,3000 nM
same,clearance,[19],12.2 mL/min/kg
O=C(C1CCN(c2ccncc2)CC1)N1CCN(S(=O)(=O)c2ccc3cc(Cl)ccc3c2)CC1,IC50,Coagulation factor X,33 nM
Cc1cc(N2CCC(N(C)C(=O)CCS(=O)(=O)c3ccc4cc(Cl)ccc4c3)CC2)cc(C)n1,Activity,Plasma [1],4.1 µM
same,Ratio,Mus musculus,1.3
same,inhibition at 1 µM,CYP3A4,40%
same,Activity,Plasma [2],1.6 µM
CN(C(=O)CCS(=O)(=O)c1ccc2cc(Cl)ccc2c1)C1CCN(c2ccnc(N)c2)CC1,IC50,Coagulation factor X,79 nM
same,inhibition at 1 µM,CYP3A4,49%
same,Activity,Plasma [2],3.6 µM
O=C(O)CN(CCCS(=O)(=O)c1ccc2cc(Cl)ccc2c1)C(=O)C1CCN(c2ccncc2)CC1,Activity,Plasma [1],14 µM
same,Ratio,Mus musculus,1
same,IC50,Coagulation factor X,54 nM
same,Activity,Plasma [2],1.8 µM
Cc1cc(N2CCC(N(C)C(=O)CCS(=O)(=O)c3cc4ccc(Cl)cc4s3)CC2)ccn1,IC50,Coagulation factor X,> 5000 nM
CCOC(=O)CN(C(=O)CCS(=O)(=O)c1ccc2cc(Cl)ccc2c1)C1CCN(c2ccncc2)CC1,Activity,Plasma [1],10 µM
same,Ratio,Mus musculus,1.1
same,IC50,Coagulation factor X,60 nM
same,Activity,Plasma [2],1.1 µM
